The record followed here is ChEMBL document CHEMBL3585269, “Simple structural modifications confer cytotoxicity to allobetulin” (Bioorg Med Chem, 2015).

What all share (format): functional, cell-based
Assay [1] concerns A549. Put plainly: Cytotoxicity against human A549 cells by SRB assay. Put shortly: (§1)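 Photometric sulforhodamine B (SRB) read-out after 96 h of compound treatment. EC50 values are averaged from three independent experiments, each run in triplicate, and reported with a 95% confidence interval. The assay has an upper cut-off.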
(The SRB assay estimates cell density from bound dye.)

Assay [2] is described as follows: Cytotoxicity against human 518A2 cells by SRB assay. Put shortly:
as §1

In assay [3] the test system is HT-29. Description: Cytotoxicity against human HT-29 cells by SRB assay. The method, boiled down: as §1
The subject of assay [4] is 8505C. Description: Cytotoxicity against human 8505C cells by SRB assay. Put shortly:
as §1

Assay [5] deals with A2780. Description: Cytotoxicity against human A2780 cells by SRB assay. The method, boiled down:
as §1

The subject of assay [6] is MCF7. Description: Cytotoxicity against human MCF7 cells by SRB assay. Put shortly:
as §1

Setting [7] is: Homo sapiens, A549, read-out: EC50.
[8] abbreviates: Homo sapiens, 518A2, read-out: EC50.
[9] abbreviates: Homo sapiens, HT-29, read-out: EC50.
The mark [10] stands for this setting: Homo sapiens, 8505C, read-out: EC50.
Where [11] appears, read: Homo sapiens, A2780, read-out: EC50.
[12] abbreviates: Homo sapiens, MCF7, read-out: EC50.

Where only a bound is given, the exact number is not on record here.

One may read the EC50 as the concentration giving half of the maximal effect. `C=CCOC(=O)C[C@]1(C)[C@H]2CC[C@@H]3[C@H]4[C@H]5OC[C@@]4(CCC5(C)C)CC[C@@]3(C)[C@]2(C)CC[C@H]1C(C)(C)C(=O)OCC=C`: the EC50 in assay [1] (setting [7]) was over 30 µM; in assay [2] (setting [8]), over 30 µM; in assay [3] (setting [9]) it was 29.2 µM; in assay [4] (setting [10]) it was over 30 µM; in assay [5] (setting [11]), 22.7 µM; in assay [6] (setting [12]), over 30 µM.
For the molecule `C=C(C)[C@@H]1CC[C@]2(C)[C@H](CC[C@@H]3[C@H]4[C@H]5OC[C@@]4(CCC5(C)C)CC[C@]32C)[C@@]1(C)CCC(=O)O`, the EC50 entry in assay [1] (a549), in assay [2] (518a2), in assay [3] (ht-29), in assay [4] (8505c), in assay [5] (a2780) and in assay [6] (mcf7) was “ND(Insoluble)” throughout.
In the case of `C=C(C)[C@@H]1CC[C@]2(C)[C@H](CC[C@@H]3[C@H]4[C@H]5OC[C@@]4(CCC5(C)C)CC[C@]32C)[C@@]1(C)CCC(=O)OC`, the EC50 in assay [1] (setting [7]), in assay [2] (setting [8]), in assay [3] (setting [9]), in assay [4] (setting [10]), in assay [5] (setting [11]) and in assay [6] (setting [12]) was over 30 µM each time.
`CC1(C)CC[C@]23CC[C@]4(C)[C@H](CC[C@@H]5[C@@]6(C)CC[C@H](O)C(C)(C)[C@@H]6CC[C@]54C)[C@H]2[C@H]1OC3` [ALLOBETULIN]: the half-maximal effective concentration (EC50) in assay [1] (setting [7]), in assay [2] (setting [8]), in assay [3] (setting [9]), in assay [4] (setting [10]), in assay [5] (setting [11]) and in assay [6] (setting [12]) was over 30 µM throughout.
In the case of `CC1(C)CC[C@]23CC[C@]4(C)[C@H](CC[C@@H]5[C@@]6(C)C=C(O)C(=O)C(C)(C)[C@@H]6CC[C@]54C)[C@H]2[C@H]1OC3`, the EC50 in assay [1] (setting [7]) was 23.3 µM; in assay [2] (setting [8]), over 30 µM; in assay [3] (setting [9]) it was over 30 µM; in assay [4] (setting [10]), over 30 µM; in assay [5] (setting [11]) it was over 30 µM; in assay [6] (setting [12]), over 30 µM.
In the case of `CC1(C)CC[C@]23CC[C@]4(C)[C@H](CC[C@@H]5[C@@]6(C)CC/C(=N\O)C(C)(C)[C@@H]6CC[C@]54C)[C@H]2[C@H]1OC3`, the 50% effective concentration (EC50) result in assay [1] (a549), in assay [2] (518a2), in assay [3] (ht-29), in assay [4] (8505c), in assay [5] (a2780) and in assay [6] (mcf7) was “ND(Insoluble)” each time.
For the molecule `CC1(C)CC[C@]23CC[C@]4(C)[C@H](CC[C@@H]5[C@@](C)(CC(=O)OCc6ccccc6)[C@H](C(C)(C)C(=O)OCc6ccccc6)CC[C@]54C)[C@H]2[C@H]1OC3`, the concentration giving a half-maximal response (EC50) entry in assay [1] (a549), in assay [2] (518a2), in assay [3] (ht-29), in assay [4] (8505c), in assay [5] (a2780) and in assay [6] (mcf7) was “ND(Insoluble)” throughout.
As to `C=C(C)[C@@H]1CC[C@]2(C)[C@H](CC[C@@H]3[C@H]4[C@H]5OC[C@@]4(CCC5(C)C)CC[C@]32C)[C@@]1(C)CCC(=O)OCCCC`, the EC50 in assay [1] (setting [7]), in assay [2] (setting [8]), in assay [3] (setting [9]), in assay [4] (setting [10]), in assay [5] (setting [11]) and in assay [6] (setting [12]) was over 30 µM in each case.
As for `CCCCOC(=O)C[C@]1(C)[C@H]2CC[C@@H]3[C@H]4[C@H]5OC[C@@]4(CCC5(C)C)CC[C@@]3(C)[C@]2(C)CC[C@H]1C(C)(C)C(=O)OCCCC`, the EC50 in assay [1] (setting [7]), in assay [2] (setting [8]), in assay [3] (setting [9]), in assay [4] (setting [10]), in assay [5] (setting [11]) and in assay [6] (setting [12]) was over 30 µM throughout.
With `C=CCOC(=O)CC[C@]1(C)[C@H]2CC[C@@H]3[C@H]4[C@H]5OC[C@@]4(CCC5(C)C)CC[C@@]3(C)[C@]2(C)CC[C@H]1C(=C)C`, the half-maximal effective concentration (EC50) in assay [1] (setting [7]), in assay [2] (setting [8]), in assay [3] (setting [9]), in assay [4] (setting [10]), in assay [5] (setting [11]) and in assay [6] (setting [12]) was over 30 µM each time.
Consider `CCCOC(=O)C[C@]1(C)[C@H]2CC[C@@H]3[C@H]4[C@H]5OC[C@@]4(CCC5(C)C)CC[C@@]3(C)[C@]2(C)CC[C@H]1C(C)(C)C(=O)OCCC`, for which the EC50 was over 30 µM in assay [1] (setting [7]); over 30 µM in assay [2] (setting [8]); 27 µM in assay [3] (setting [9]); over 30 µM in assay [4] (setting [10]); 22.4 µM in assay [5] (setting [11]); over 30 µM in assay [6] (setting [12]).
For the molecule `C=C(C)[C@@H]1CC[C@]2(C)[C@H](CC[C@@H]3[C@H]4[C@H]5OC[C@@]4(CCC5(C)C)CC[C@]32C)[C@@]1(C)CCC(=O)OCCC`, the EC50 in assay [1] (setting [7]), in assay [2] (setting [8]), in assay [3] (setting [9]), in assay [4] (setting [10]), in assay [5] (setting [11]) and in assay [6] (setting [12]) was over 30 µM in each case.
For the molecule `C=C(C)[C@@H]1CC[C@]2(C)[C@H](CC[C@@H]3[C@H]4[C@H]5OC[C@@]4(CCC5(C)C)CC[C@]32C)[C@@]1(C)CCC(=O)OCC`, the EC50 in assay [1] (setting [7]), in assay [2] (setting [8]), in assay [3] (setting [9]), in assay [4] (setting [10]), in assay [5] (setting [11]) and in assay [6] (setting [12]) was over 30 µM in each case.
In the case of `CC1(C)CC[C@]23CC[C@]4(C)[C@H](CC[C@@H]5[C@@](C)(CC(=O)O)[C@H](C(C)(C)C(=O)O)CC[C@]54C)[C@H]2[C@H]1OC3`, the 50% effective concentration (EC50) entry in assay [1] (a549), in assay [2] (518a2), in assay [3] (ht-29), in assay [4] (8505c), in assay [5] (a2780) and in assay [6] (mcf7) was “ND(Insoluble)” each time.
For `C#CCOC(=O)C[C@]1(C)[C@H]2CC[C@@H]3[C@H]4[C@H]5OC[C@@]4(CCC5(C)C)CC[C@@]3(C)[C@]2(C)CC[C@H]1C(C)(C)C(=O)OCC#C`, the concentration for a half-maximal effect (EC50) in assay [1] (setting [7]) turned out to be 21.1 µM; in assay [2] (setting [8]), 17.4 µM; in assay [3] (setting [9]), 15.7 µM; in assay [4] (setting [10]), 18.7 µM; in assay [5] (setting [11]), 12.5 µM; in assay [6] (setting [12]), 27.2 µM.
For `C=C(C)[C@@H]1CC[C@]2(CO)CC[C@]3(C)[C@H](CC[C@@H]4[C@@]5(C)CC[C@H](O)C(C)(C)[C@@H]5CC[C@]43C)[C@@H]12` [BETULIN], the EC50 in assay [1] (setting [7]) is 20.6 µM; in assay [2] (setting [8]) it was 28.8 µM; in assay [3] (setting [9]) it was over 30 µM; in assay [4] (setting [10]) it was over 30 µM; in assay [5] (setting [11]), 29.3 µM; in assay [6] (setting [12]), 24.4 µM.
Regarding `COC(=O)C[C@]1(C)[C@H]2CC[C@@H]3[C@H]4[C@H]5OC[C@@]4(CCC5(C)C)CC[C@@]3(C)[C@]2(C)CC[C@H]1C(C)(C)C(=O)OC`, the EC50 in assay [1] (setting [7]) is over 30 µM; in assay [2] (setting [8]), 29.4 µM; in assay [3] (setting [9]), 17.5 µM; in assay [4] (setting [10]), 27.1 µM; in assay [5] (setting [11]), 18.1 µM; in assay [6] (setting [12]), 29.4 µM.
